Source: ChEMBL document CHEMBL1137155, “Identification of [(naphthalene-1-carbonyl)-amino]-acetic acid derivatives as nonnucleoside inhibitors of HCV NS5B RNA dependent RNA polymerase” (Bioorg Med Chem Lett, 2004)
pIC50: −log10 of the molar value.

These molecules were tested against RNA-directed RNA polymerase (Hepacivirus hominis, UniProt O39930) (assay: Inhibitory concentration against HCV NS5B RNA dependent RNA polymerase).
In short: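 Enzyme: recombinant C-terminally truncated NS5B from genotype 1b, BK strain. Inhibitor was pre-incubated with the enzyme for 15 min. An RNA template, NTPs and [α-32P]GTP were then added, and the reaction ran for 2 h at room temperature. Product RNA was collected by filtration, and incorporated radioactivity was measured by scintillation counting.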

Chain of RNA-directed RNA polymerase (O39930 whole entry, the tested form may be a part): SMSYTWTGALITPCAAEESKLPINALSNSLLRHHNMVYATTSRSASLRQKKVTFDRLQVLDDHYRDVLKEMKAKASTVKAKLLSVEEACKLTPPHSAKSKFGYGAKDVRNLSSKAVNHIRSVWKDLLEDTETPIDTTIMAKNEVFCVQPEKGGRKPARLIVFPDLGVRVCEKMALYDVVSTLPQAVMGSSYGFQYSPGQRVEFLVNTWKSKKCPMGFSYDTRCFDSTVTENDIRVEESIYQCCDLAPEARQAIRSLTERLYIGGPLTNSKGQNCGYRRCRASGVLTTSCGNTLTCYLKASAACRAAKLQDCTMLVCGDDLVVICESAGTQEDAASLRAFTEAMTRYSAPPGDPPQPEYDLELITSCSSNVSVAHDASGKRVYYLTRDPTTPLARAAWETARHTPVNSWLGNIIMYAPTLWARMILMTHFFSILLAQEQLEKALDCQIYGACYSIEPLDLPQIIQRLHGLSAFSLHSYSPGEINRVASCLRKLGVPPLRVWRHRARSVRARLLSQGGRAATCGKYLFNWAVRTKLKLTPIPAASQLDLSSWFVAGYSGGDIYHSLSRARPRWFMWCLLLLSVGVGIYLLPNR

| SMILES | pIC50 |
| --- | --- |
| CCCOC(=O)N(CC(=O)O)C(=O)c1c(Br)ccc2c(C(F)(F)F)c(OC)ccc12 | 5.31 |
| COc1ccc2c(C(=O)N(CC(=O)O)C(=O)OCC(C)(C)C)c(Br)ccc2c1C(F)(F)F | 5.19 |
| COc1ccc2ccccc2c1C(=O)NC(CC(=O)O)C(=O)O (stereo unspecified) | < 5.00 |
| COc1ccc2c(C(=O)N(CC(=O)O)C(=O)OCC(C)C)c(Br)ccc2c1C(F)(F)F | 5.11 |
| COC(=O)N(CC(=O)O)C(=O)c1c(-c2ccc(Cl)cc2)ccc2c(C(F)(F)F)c(OC)ccc12 | < 4.70 |
| COC(=O)N(CCC(=O)O)C(=O)c1c(Br)ccc2c(C(F)(F)F)c(OC)ccc12 | < 5.00 |
| COc1ccc2c(C(=O)N(C)CC(=O)O)c(Cl)ccc2c1C(F)(F)F | 5.29 |
| COC(=O)N(CC(=O)O)C(=O)c1cccc2c(C(F)(F)F)c(OC)ccc12 | < 4.59 |
| COC(=O)N(CC(=O)O)C(=O)c1c(OC)ccc2c(C(F)(F)F)c(OC)ccc12 | 4.95 |
| COC(=O)N(CC(=O)O)C(=O)c1c(F)ccc2c(C(F)(F)F)c(OC)ccc12 | 4.82 |
| COC(=O)N(CC(=O)O)C(=O)c1c(Cl)ccc2c(C(F)(F)F)c(OC)ccc12 | 5.30 |

Molecules with a higher pIC50, results first:

| pIC50 | SMILES |
| --- | --- |
| 5.54 | C#CCOC(=O)N(CC(=O)O)C(=O)c1c(Br)ccc2c(C(F)(F)F)c(OC)ccc12 |
| 6.05 | COc1ccc2c(C(=O)N(CC(=O)O)CC(=O)O)cccc2c1C(F)(F)F |
| 5.48 | C=CCOC(=O)N(CC(=O)O)C(=O)c1c(Br)ccc2c(C(F)(F)F)c(OC)ccc12 |
| 6.92 | COc1ccc2c(C(=O)NC(CCC(=O)O)C(=O)O)c(Br)ccc2c1C(F)(F)F (stereo unspecified) |
| 5.92 | COc1ccc2c(C(=O)NC(CC(=O)O)C(=O)O)cccc2c1Br (stereo unspecified) |
| 5.89 | COc1ccc2c(C(=O)NC(CC(=O)O)C(=O)O)cccc2c1C(F)(F)F (stereo unspecified) |
| 6.31 | COc1ccc2c(C(=O)NC(CCC(=O)O)C(=O)O)cccc2c1C(F)(F)F (stereo unspecified) |
| 5.68 | COc1ccc2c(C(=O)NC(CC(=O)O)C(=O)O)c(F)ccc2c1C(F)(F)F (stereo unspecified) |
| 5.70 | COc1ccc2c(C(=O)N(C)CC(=O)O)c(Br)ccc2c1C(F)(F)F |
| 6.04 | COc1ccc2c(C(=O)NC(CC(=O)O)C(=O)O)c(Br)ccc2c1C(F)(F)F (stereo unspecified) |
| 5.85 | COc1ccc2c(C(=O)NC(CCC(=O)O)C(=O)O)c(F)ccc2c1C(F)(F)F (stereo unspecified) |
| 6.23 | COc1ccc2c(C(=O)NC(CCC(=O)O)C(=O)O)cccc2c1Br (stereo unspecified) |
| 5.51 | CCOC(=O)N(CC(=O)O)C(=O)c1c(Br)ccc2c(C(F)(F)F)c(OC)ccc12 |
| 5.85 | COC(=O)N(CC(=O)O)C(=O)c1c(Br)ccc2c(C(F)(F)F)c(OC)ccc12 |

The molecules below were run against DNA polymerase beta (Homo sapiens, UniProt P06746) (assay: Inhibitory concentration against human beta polymerase).

| SMILES | pIC50 |
| --- | --- |
| COC(=O)N(CC(=O)O)C(=O)c1c(Cl)ccc2c(C(F)(F)F)c(OC)ccc12 | < 4.00 |
